In ChEMBL document CHEMBL5143661, “Efficiency of bis-amidate phosphonate prodrugs” (Bioorg Med Chem Lett, 2022) one finds Stability, EC50 and IC50 data, which are given here for eight compounds.

Some results are limits rather than exact numbers.

Data set [1] is described as follows: Stability of the compound in 50% plasma (unknown origin) in PBS assessed as parent compound remaining measured after 24 hrs. Particulars: unidentified. Format: ADME, cell-free. Summed up: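 Compound incubated 24 h in 50% plasma diluted in phosphate-buffered saline; percent parent remaining determined (n=2).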
Data set [2] can be described thus: Stability of the compound in human K562 cell lysates in lysis buffer assessed as parent compound remaining measured after 4 hrs. Format: ADME, subcellular. Particulars: k562, 4 h. Summed up: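 Compound incubated 4 h in K562 cell extract, 5 mg/mL in lysis buffer; percent parent remaining determined (n=2).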
Data set [3] in a line: Induction of Vgamma9Vdelta2 T cell proliferation in human peripheral blood. Format: functional, cell-based.
Data set [4] concerns K562. As to the kind of experiment: Cytotoxicity against human K562 cells assessed as inhibition of cell growth incubated for 72 hrs. Format: functional, cell-based. Particulars: K562, 72 h.
The nature of data set [5]: Induction of interferon gamma production in human Vgamma9Vdelta2 T cells pretreated with K562 cells followed by compound washout and cocultured with Vgamma9Vdelta2 T cells and measured after 15 mins by ELISA. Format: functional, cell-based. Particulars: Vgamma9Vdelta2 T cell. Summed up:
(§1)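 K562 cells loaded with compound over a dose range for 15, 60 or 240 min, washed, then co-cultured with human Vγ9Vδ2 T cells.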

Data set [6] can be described thus: Induction of interferon gamma production in human Vgamma9Vdelta2 T cells pretreated with K562 cells followed by compound washout and cocultured with Vgamma9Vdelta2 T cells and measured after 60 mins by ELISA. Format: functional, cell-based. To be noted: Vgamma9Vdelta2 T cell. Summed up: as §1
(An ELISA detects its analyte on a solid surface through an enzyme-linked reagent.)

Data set [7] is described as follows: Induction of interferon gamma production in human Vgamma9Vdelta2 T cells pretreated with K562 cells followed by compound washout and cocultured with Vgamma9Vdelta2 T cells and measured after 240 mins by ELISA. Format: functional, cell-based. To be noted: Vgamma9Vdelta2 T cell. In outline:
as §1

As a reminder, the EC50 is the concentration at which the effect is half-maximal. The term IC50 denotes the concentration at which inhibition is half-maximal.

For `COC(=O)[C@@H](NP(=O)(CCC=C(C)C)N[C@H](C(=O)OC)C(C)C)C(C)C`, the figures for the Stability in data set [1] and in data set [2] were 99% and 85%, respectively.
The like results for `CC(C)=CCCP(=O)(N[C@@H](C)C(=O)OC(C)C)N[C@@H](C)C(=O)OC(C)C` were, in that order, 90% and 79%.
For the compound `CCOC(=O)CNP(=O)(CC/C=C(\C)CO)NCC(=O)OCC`, the Stability is 82% in data set [1] and 57% in data set [2]. For the same compound, the EC50 in data set [3] turned out to be 43 nM; in data set [5], 23000 nM; in data set [6] it was 7200 nM; in data set [7] it was 1600 nM. The concentration for half-maximal inhibition (IC50) in data set [4] is above 100000 nM.
Turning to `COC(=O)[C@@H](NP(=O)(CC/C=C(\C)CO)N[C@H](C(=O)OC)C(C)C)C(C)C`, the Stability in data set [1] was 86%; in data set [2] it was 74%. Further, the EC50 worked out at 30 nM in data set [3], 14000 nM in data set [5], 5700 nM in data set [6] and 1900 nM in data set [7]. Moreover, the IC50 in data set [4] came out at 10000 nM.
On to `C/C(=C\CCP(=O)(OCOC(=O)C(C)(C)C)OCOC(=O)C(C)(C)C)CO`, for which, in data set [2], the Stability is listed as 0%. For the same compound, the IC50 in data set [4] is above 100000 nM. In addition, the EC50 worked out at 43 nM in data set [5], 30 nM in data set [6] and 24 nM in data set [7].
The like results for `CCOC(=O)CNP(=O)(CC/C=C(\C)CO)Oc1ccccc1` (racemic) were, in that order, 86%, above 100000 nM, 1500 nM, 230 nM and 51 nM.
Regarding `CCOC(=O)[C@H](C)NP(=O)(CCC=C(C)C)N[C@@H](C)C(=O)OCC`, the Stability in data set [1] is 70%; in data set [2], 31%.
As for `CCOC(=O)CNP(=O)(CCC=C(C)C)NCC(=O)OCC`, the Stability in data set [1] is given as 82%; in data set [2], 86%.
